L major viab: inhibitors of Leishmania major promastigote growth; Leishmania major promastigotes, resazurin fluorescence viability; inhibition, % at 10 µM; hit rate 9% among 200,000; AID 1063;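 further: promastigotes grown with compound for 44 hours at 28 °C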
G6PDH CS: counter-screen for G6PDH assay hits: L. mesenteroides G6PDH inhibition. Purified L. mesenteroides G6PDH, diaphorase/resazurin coupled fluorescence, 45 min. inhibition, % at 5 µM. hit rate 0.12% among 200,000
Diaph inh CS: counter-screen for diaphorase-based assays: diaphorase inhibitors and chemical oxidizers; hit rate 0.69% among 190,000; inhibition, % at 20 µM; AID 1217; diaphorase resazurin-to-resorufin fluorescence, NADH, 16 min; bacterial (C. kluyveri) enzyme, not human;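 active means primary screen inhibition at 20 µM above a set limit, cut at about 50% in these data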
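System: Bacterial diaphorase enzyme (C. kluyveri) | Incubation: 16-min room-temperature incubation before reading | Benchmarks: No-NADH positive control and DMSO neutral control | Measured by: Resorufin fluorescence 544/590 nm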
WT yeast gro inh: growth inhibition of WT yeast, mitochondrial fusion screen. mitochondrial fusion phenotypic screen, WT strain. inhibition, % at 10 µM. hit rate 2.1% among 190,000; in the data active means inhibition above about 58%; tested in S. cerevisiae
Diaphorase act: counter-screen for diaphorase-based assays: diaphorase activators and chemical reducers | Diaphorase/resazurin coupled assay, resorufin fluorescence, 16 min; active compounds read high; 1 = vehicle wells, 0 = NADH-free wells | AID 1229 | activation factor at 20 µM | hit rate 0.005% among 190,000;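 active means diaphorase activity raised at least twofold by the compound at 20 µM; inactive means activation factor below 2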
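Material: purified diaphorase enzyme from Clostridium kluyveri; Also added: 0.114 mM NADH and 0.1 mM resazurin, final amounts; Doses: single compound dose of 20 µM, 1% DMSO final; Times: 16 min enzyme reaction, ambient temperature; Detection: resorufin fluorescence, excitation 544 nm, emission 590 nm; Measure: increased resorufin signal from activators or reducing compounds.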
Numbers stand for hits; – = inactive; · = not tested or not shown. Only some compounds are listed: those with a hit (about 11% of all), similar ones and a draw of the others. Unless noted, no stated cut-off is given here; in the data, active means inhibition above about 50%; inactive means the rest.

SMILES	L major viab	G6PDH CS	Diaph inh CS	WT yeast gro inh	Diaphorase act
CCCCNC(=O)COC(=O)c1ccc(Cl)c(S(N)(=O)=O)c1	–	–	–	–	–
CC(C)CNC(=S)N1CCN(C(c2ccccc2)c2ccccc2)CC1	–	–	–	70	–
O=C(Nc1ccccc1Br)C1CC(=O)N(c2ccc3c4c(cccc24)CC3)C1 (centres undefined)	62.1	–	–	–	–
COc1ccc(NC(=O)CSc2nc3c(c(=O)n2-c2ccc(F)cc2)SCC3)cc1	–	–	–	–	–
Fc1ccc(OCCOCCOc2cccc3[nH]ccc23)cc1	–	–	–	–	–
CC(=O)C1=C(C)NC(SCC(=O)c2ccc(Cl)cc2)=C(C#N)C1c1ccco1 (centres undefined)	83	–	–	–	–
Cc1cccnc1Nc1nc(-c2ccccn2)cs1	100	53	–	–	–
COc1ccc(C)cc1NC(=O)CSc1nnc(CC(=O)Nc2ccccc2C)n1C	–	–	–	–	–
CCNC(=O)CCCOc1ccc(Cl)cc1Cl	–	–	–	–	–
CCCC(=O)N1CCN(c2ccc(NC(=O)c3ccc(Br)o3)cc2)CC1	–	–	–	–	–
N#CC(c1cccc(C(F)(F)F)c1)(c1ncc(C(F)(F)F)cc1Cl)N1CCOCC1 (centres undefined)	96	–	–	·	–
Cc1cccc(Nc2nc(-c3cccs3)cs2)n1	57	–	–	72	–
COc1ccc(/C=C/C(=O)NCCc2ccc(S(N)(=O)=O)cc2)cc1	62.1	–	–	–	–
COc1ccc(/C=C2\SC(=O)N(CCNC(=O)C3CC4C=CC3C4)C2=O)cc1 (centres undefined)	95.8	–	–	–	–
O=C(CCn1nc(-c2ccc(Cl)cc2)c2ccccc2c1=O)Nc1cccnc1	62	–	–	–	–
CC1(C)Cc2c(sc3nc(SCC(=O)NCc4ccco4)n(-c4ccccc4)c(=O)c23)CS1	53	–	–	–	–
Cc1cc(C)cc(NC(=O)C2(c3ccccc3)CC2(Cl)Cl)c1 (centres undefined)	–	–	–	–	–
CC1=CC(C)(C)Nc2ccc(OC(=O)CN3C(=O)c4cccc5cccc(c45)C3=O)cc21	95	–	58	–	–
Oc1c(CN2CCCCC2)cc(COCc2ccccc2)c2cccnc12	100.5	–	–	–	–
COc1ccc2cc3cc(C(=O)NCCc4ccc(OC)c(OC)c4)oc3nc2c1	–	–	–	–	–
O=[N+]([O-])c1cc2oc3c(c2c(C=NCc2ccccc2)c1O)CCCC3	–	–	–	–	–
Cc1cc(N/N=C/c2c(O)ccc3ccccc23)nc(-c2ccccc2O)n1	97	–	–	–	–
Cc1ccc(C)c(NC(=S)Nc2cccnc2)c1	–	–	–	–	–
CCSc1nnc(NC(=O)c2ccccc2C)s1	–	–	–	–	–
CCSc1nnc(NC(=O)[C@@H](NC(=O)c2ccccc2)C(C)C)s1	50	–	–	–	–
SMILES	L major viab	G6PDH CS	Diaph inh CS	WT yeast gro inh	Diaphorase act
CCn1c(COc2ccc(C)cc2)nnc1SCC(=O)NNC(=O)c1ccc(OC)cc1	–	–	–	–	–
CC(C)(C)c1ccccc1OCCOCCSc1ncccn1	96.8	–	–	–	–
O=C(CCNC(=O)Cn1ccc2ccccc2c1=O)NCCc1ccc(Cl)cc1	55	–	–	–	–
O=C1C2C3C=CC(C4CC34)C2C(=O)N1/N=C/c1ccc([N+](=O)[O-])o1 (centres undefined)	99.2	–	–	–	–
CC(C)NC(=O)COC(=O)/C=C/c1ccco1	–	–	–	–	–
OC(COc1ccc2cc(Br)ccc2c1)CN1CCOCC1 (centres undefined)	60	–	–	–	–
Cc1cc(=O)oc2cc(Oc3ccc([N+](=O)[O-])cc3[N+](=O)[O-])ccc12	86	–	–	–	–
Cc1nc2ccccn2c1C(=O)N=Nc1c(O)[nH]c2ccccc12	–	–	–	–	–
O=C1CSC(c2ccc(F)cc2)N1c1nnc(C23CC4CC(CC(C4)C2)C3)s1 (centres undefined)	–	–	–	–	–
COc1ccc2cc(C(=O)N/N=C/c3sc4ccccc4c3O)ccc2c1	–	–	–	–	–
Cc1cccc(NC(=O)CNC(=O)COc2ccc(-c3ccc(C#N)cc3)cc2)c1C	–	–	–	–	–
O=S(=O)(c1ccc(Cl)cc1)N1CCN(Cc2c[nH]c3ccccc23)CC1	52.5	–	–	–	–
COc1ccc(NS(=O)(=O)c2cc(NC(=O)c3cnccn3)ccc2N2CCCC2)cc1	93.3	–	–	–	–
COc1cccc2cc(C(C)N(CCCN3CCOCC3)C(=O)Nc3ccccc3)oc12 (centres undefined)	82	–	–	–	–
O=[N+]([O-])c1ccccc1/C=C/C=N/n1c(-c2ccco2)n[nH]c1=S	–	–	81	–	–
OC1CC(c2ccco2)NC2(CCCCC2)C1 (centres undefined)	–	–	–	–	–
COc1ccc(Cn2ccnc2)cc1[N+](=O)[O-]	–	–	–	–	–
Cc1cccc(C)c1OCCNC(=O)OCc1ccccc1	–	–	–	–	–
CCNC(=O)/C(=C/c1ccco1)NC(=O)/C=C/c1ccccc1	–	–	–	–	–
CCOc1ccccc1NC(=O)C1CCN(S(=O)(=O)c2ccc(OC)c(OC)c2)CC1	–	–	–	–	–
CCOC(=O)c1c(OCC)[nH]c2ccc(O)cc12	–	–	–	–	–
CCCN1CCC(NC(=S)Nc2ccc([N+](=O)[O-])cc2)CC1	82.8	–	–	–	–
Cc1ccc(N=C2SC(C(=O)NCCc3ccccc3)CC(=O)N2C)cc1C (centres undefined)	–	–	–	–	–
COc1cc2c(cc1NC(=O)c1cccc(F)c1)CCCC2	–	–	–	–	–
CCCC1=C(C(=O)OCC)C(c2ccc(NC(C)=O)cc2)NC(=O)N1 (centres undefined)	–	–	–	61	–
SMILES	L major viab	G6PDH CS	Diaph inh CS	WT yeast gro inh	Diaphorase act
CCC(C)NCCCOc1cc(Cl)ccc1Cl (centres undefined)	100	–	–	–	–
Cc1ccc(COn2c(-c3ccc(Cl)cc3Cl)nc3ncccc32)cc1	–	–	–	71.0	–
CCCCC(=O)OCc1nc(N)nc(Nc2ccccc2C)n1	63	–	–	–	–
N#Cc1cc([N+](=O)[O-])cnc1N(CCO)CCO	–	–	–	–	–
O=C(Cn1ncc(N2CCCC2)c(Cl)c1=O)c1ccc(Cl)cc1	–	–	–	–	–
COc1ccc(C(=O)C[n+]2cc(-c3ccc(OC)cc3)n3c2CCCC3)cc1	99	–	–	–	–
Cc1cc(O)c(/C=N/Nc2ccc(F)cc2)c(=O)o1	70.3	–	–	–	–
O=C(CN1CCSCC1)N/N=C/c1ccccc1F	–	–	–	–	–
COc1ccc(N(CC(=O)Nc2ccc(S(=O)(=O)N3CCOCC3)cc2)S(=O)(=O)c2ccccc2)cc1	58	–	–	–	–
CC(C)CCNC(=O)CCCC1=NS(=O)(=O)c2ccccc2N1	–	–	–	–	–

Screening results (PubChem BioAssay)
